Data from ChEMBL document CHEMBL1149197, “Design and synthesis of beta-amino-alpha-hydroxy amide derivatives as inhibitors of MetAP2 and HUVEC growth” (Bioorg Med Chem Lett, 2004).
Values after ≈ are worked out from the molar mass of the structure shown.

Columns and labels:
Type in all cases: functional
[1] = system: HUVEC; assay: In vitro anti-proliferative activity against human umbilical vein endothelial cells at 5 uM.; details: for inhibition of growth at 5 µM: Homo sapiens, HUVEC, read-out: GI
[2] = system: HUVEC; assay: Anti-proliferative activity against human umbilical vein endothelial cells (HUVECs)
In short: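 HUVECs seeded at 1500 cells/well and cultured 24 h at 37 °C, then exposed to a dose-response series of compound for 24 h. Proliferation was read as ³H-thymidine incorporation by scintillation proximity assay. GI₅₀ was taken from plots of percent-of-control ³H-thymidine uptake versus compound concentration.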

[3] = species: Bos taurus; assay: Anti-proliferative activity against calf endothelial cells; details: endothelial cell

In the case of `COc1cc(/C=C/C(=O)Nc2ccc(NC(=O)[C@@H](O)[C@H](N)CC3CCCCC3)cc2)cc(OC)c1OC` (stereo in doubt), the “growth inhibition (GI)” value [1] is reported as 96% and the GI50 [2] is reported as 2000 nM.
`COc1cc(/C=C/C(=O)Nc2ccc(NC(=O)[C@@H](O)[C@H](N)CCc3ccccc3)cc2)cc(OC)c1OC` was tested, and the inhibition of growth at 5 µM [1] was > 98% and the GI50 ([2]; Homo sapiens, HUVEC) was 850 nM.
`CCSCC[C@@H](N)[C@H](O)C(=O)Nc1ccc(NC(=O)c2cc(OC)c(OC)c(OC)c2)cc1` (single isomer, unassigned) gave an inhibition of growth at 5 µM [1] of 20%.
For `CCSCC[C@@H](N)[C@H](O)C(=O)Nc1ccccc1`, the inhibition of growth at 5 µM [1] was 0%.
`CCSCC[C@@H](N)[C@H](O)C(=O)Nc1ccc(NC(=O)c2ccc(OC)cc2)cc1` (single isomer, unassigned) showed an inhibition of growth at 5 µM [1] of 15%.
In the case of `COc1cc(NC(=O)/C=C/c2cc(OC)c(OC)c(OC)c2)ccc1NC(=O)[C@@H](O)[C@H](N)CCc1ccccc1`, the inhibition of growth at 5 µM [1] is reported as > 98% and the GI50 ([2]; Homo sapiens, HUVEC) is reported as 700 nM.
`CCSCCC(N)C(O)C(=O)Nc1ccc(NC(=O)/C=C/c2ccccc2)cc1` (single isomer, unassigned) showed an inhibition of growth at 5 µM [1] of 48%.
Work on `CCOc1ccc(CCC(=O)Nc2ccc(NC(=O)[C@@H](O)[C@H](N)CC3CCCCC3)cc2)cc1` yielded an inhibition of growth at 5 µM [1] of 42%.
`COc1cc(/C=C/C(=O)Nc2ccc(NC(=O)[C@@H](O)[C@H](N)CCC3CCCCC3)cc2)cc(OC)c1OC` was tested, and the inhibition of growth at 5 µM [1] was > 98% and the GI50 ([2]; Homo sapiens, HUVEC) was 800 nM.
With `COc1cc(/C=C/C(=O)Nc2ccc(NC(=O)[C@@H](O)[C@H](N)Cc3ccccc3)cc2)cc(OC)c1OC` the inhibition of growth at 5 µM [1] was 93%.
In the case of `COc1cc(/C=C/C(=O)Nc2ccc(NC(=O)[C@@H](O)[C@H](N)CC3CCCCC3)cc2C)cc(OC)c1OC`, the inhibition of growth at 5 µM [1] is reported as > 98% and the GI50 ([2]; Homo sapiens, HUVEC) is reported as 1800 nM.
In the case of `COc1cc(NC(=O)[C@@H](O)[C@H](N)CC2CCCCC2)ccc1NC(=O)/C=C/c1cc(OC)c(OC)c(OC)c1`, the inhibition of growth at 5 µM [1] is reported as > 98% and the GI50 ([2]; Homo sapiens, HUVEC) is reported as 1200 nM.
Molecule `CCOc1ccc(/C=C/C(=O)Nc2ccc(NC(=O)C(O)C(N)CCSCC)cc2)cc1` (single isomer, unassigned) has an inhibition of growth at 5 µM [1] of 91%.
With `COc1cc(/C=C/C(=O)Nc2ccc(NC(=O)[C@@H](O)[C@H](N)CCc3ccccc3)c(C)c2)cc(OC)c1OC` the inhibition of growth at 5 µM [1] was 92% and the GI50 ([2]; Homo sapiens, HUVEC) was 2300 nM.
`COc1cc(/C=C/C(=O)NC2CCC(NC(=O)[C@@H](O)[C@H](N)CC3CCCCC3)CC2)cc(OC)c1OC` (some centres not stated) showed an inhibition of growth at 5 µM [1] of 52%.
For `CCSCC[C@@H](N)[C@H](O)C(=O)Nc1ccc(NC(=O)/C=C/c2cc(OC)c(OC)c(OC)c2)cc1`, the inhibition of growth at 5 µM [1] was 89%.
Work on `COc1cc(/C=C/C(=O)NC2CCC(NC(=O)[C@@H](O)[C@H](N)CCc3ccccc3)CC2)cc(OC)c1OC` (some centres not stated) yielded an inhibition of growth at 5 µM [1] of 46%.
In the case of `CCOc1ccc(/C=C/C(=O)Nc2ccc(NC(=O)[C@@H](O)[C@H](N)CC3CCCCC3)cc2)cc1`, the inhibition of growth at 5 µM [1] is reported as > 98% and the GI50 ([2]; Homo sapiens, HUVEC) is reported as 1000 nM.
With `CCOc1ccc(/C=C/C(=O)Nc2ccc(NC(=O)[C@@H](O)[C@H](N)CCc3ccccc3)cc2)cc1` the inhibition of growth at 5 µM [1] was > 98% and the GI50 ([2]; Homo sapiens, HUVEC) was 1800 nM.
In the case of `COc1cc(/C=C/C(=O)O[C@@H]2CC[C@]3(CO3)[C@@H]([C@]3(C)O[C@H]3CCC=C(C)C)[C@@H]2OC)cc(OC)c1OC`, the IC50 [3] is reported as 3e-05 ng/mL (≈ 5.81e-05 nM).
With `COc1cc(/C=C/C(=O)Nc2ccc(NC(=O)[C@@H](O)[C@H](N)CC3CCCCC3)cc2)cc(OC)c1OC` (stereo in doubt; 11) the inhibition of growth at 5 µM [1] was > 98% and the GI50 [2] was 670 nM.
With `CCSCCC(N)C(O)C(=O)Nc1ccc(NC(=O)/C=C/c2ccc(OC)cc2)cc1` (single isomer, unassigned) the inhibition of growth at 5 µM [1] was 43%.
